Paper PMC8788976 (Veterinary Medicine and Science, 2021)

What was measured:
[1] = Plasma concentrations in the single dose arthritis induction study; assay type: in vivo, Beagle dogs
How it was run: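 Ten male Beagles (23–36 months, 9–12 kg); six received oral 4 mg/kg on day 0 and again on day 12. Urate crystal suspension injected into the stifle joint on days 0 (2 h post-dose), 2, 7, 14 and 21. Jugular blood taken at each injection time and processed as for plasma PK. Parent and pyrazol metabolite quantified by HPLC-MS/MS.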

[2] = Population PK model of enflicoxib and pyrazol metabolite; design: species or system Beagle dogs
How it was run: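 Population PK model built from two sources. Toxicokinetic data: 228 samples from 12 Beagles, days 1 and 28, daily 1 or 4 mg/kg. PK data: 341 parent/metabolite samples from 26 Beagles in the oral PK and two arthritis studies. Structure: two-compartment parent (first-order absorption with lag, first-order elimination) and three-compartment metabolite. Body weight included as covariate. Evaluated by visual predictive check (90% intervals); parameter CIs from non-parametric bootstrap.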

[3] = Single oral dose pharmacokinetic study in Beagle dogs; assay type: in vivo; details: for AUC 24h / AUC last / C max: mean ± SD; for T last / T max: median (range)
How it was run: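 Single oral dose of 1 or 4 mg/kg given as micronised drug in gelatine capsules, followed by 5 ml water; dogs fasted overnight until 4 h post-dose. Jugular blood taken pre-dose, at 0.25–12 h, then daily to day 21. K3-EDTA plasma (2500 g, 15 min, 4°C) stored at −80°C. Parent and pyrazol metabolite measured by SPE then HPLC-MS/MS (celecoxib internal standard). Non-compartmental analysis: Cmax observed; AUC by linear trapezoidal rule; AUCinf extrapolated using the terminal rate constant.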

[4] = Plasma concentrations in the repeated dose arthritis induction study; assay type: in vivo, Beagle dogs
How it was run: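 Twelve male Beagles given oral 8 mg/kg on day 0, then 4 mg/kg weekly on days 7, 14 and 21, with stifle urate crystal inductions during the study. Jugular blood taken at time points including each intra-articular injection, and through day 56. Plasma processed as in the PK study. Pyrazol metabolite quantified by SPE then HPLC-MS/MS; values reported as mean ± SD.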

[5] = tested on: COX-2 enzymes isolated from sheep placenta; details: ref Wagemakers et al., 2009; cited from earlier work
[6] = tested on: urate crystal-induced acute arthritis; assay type: in vivo, Beagle dogs; details: plasma level, acute arthritis induction model in dogs
How it was run: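 Efficacy dataset: 18 enflicoxib-treated dogs from both urate arthritis studies, giving 71 paired observations of plasma parent or pyrazol metabolite level and lameness score taken at the same time. These pairs were linked to the population PK model to define the minimum effective plasma concentration.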

[7] = tested on: urate crystal-induced acute arthritis; assay: Single dose arthritis induction study; assay type: in vivo, Beagle dogs
How it was run: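 Male Beagles (23–36 months, 9–12 kg). Groups: six dogs oral 4 mg/kg on days 0 and 12; three dogs reference coxib 2 mg/kg on days 0 and 14; one dog untreated. Stifle urate crystal injections on days 0 (2 h post-dose), 2, 7, 14 and 21. Blinded scoring before and 0.5–12 h after each injection. Standing plus walking lameness summed as CLS; pain scored on palpation.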

NS(=O)(=O)c1ccc(-n2nc(C(F)(F)F)cc2-c2ccc(F)cc2F)cc1 [Pyrazol metabolite]
plasma concentration ([1]; day 0, single 4 mg/kg enflicoxib, average ± SD): 59 ± 34 ng/mL | plasma concentration ([1]; day 2, single 4 mg/kg enflicoxib, average ± SD): 207 ± 191 ng/mL | plasma concentration ([1]; day 7, single 4 mg/kg enflicoxib, average ± SD): 321 ± 241 ng/mL | plasma concentration ([1]; day 14, after second 4 mg/kg dose on day 12, average ± SD): 492 ± 240 ng/mL | plasma concentration ([1]; day 21, after second 4 mg/kg dose on day 12, average ± SD): 398 ± 172 ng/mL | CLM/F (θ7), Bootstrap Median ([2]; apparent clearance of pyrazol metabolite, bootstrap): 0.111 L/h | CLM/F (θ7), Value ([2]; apparent clearance of pyrazol metabolite, θ7·(WGT/9.9)^0.75): 0.111 L/h | VM/F (θ4), Value ([2]; central compartment, assumed the same as that of enflicoxib): 6.59 L | VM/F (θ4), Bootstrap Median ([2]; central compartment, bootstrap): 6.60 L | CLM2/F (θ12), Bootstrap Median ([2]; central-deep peripheral, bootstrap): 0.132 L/h | CLMP/F (θ8), Bootstrap Median ([2]; central-shallow peripheral, bootstrap): 13.2 L/h | VM2/F (θ13), Bootstrap Median ([2]; deep peripheral compartment, bootstrap): 13.5 L | VM2/F (θ13), Value ([2]; deep peripheral compartment, θ13·(WGT/9.9)^1.0): 13.4 L | CLM2/F (θ12), Value ([2]; distribution clearance central-deep peripheral, θ12·(WGT/9.9)^0.75): 0.131 L/h | CLMP/F (θ8), Value ([2]; distribution clearance central-shallow peripheral, θ8·(WGT/9.9)^0.75): 13.2 L/h | estimated terminal half-life ([2]; population PK model): 13.8 days | Inter-individual variability on CLM/F, Value ([2]; random parameter, %CV): 31% | Residual variability, Value ([2]; random parameter, %CV): 20% | Inter-individual variability on CLM/F, Bootstrap Median ([2]; random parameter, bootstrap): 31% | Residual variability, Bootstrap Median ([2]; random parameter, bootstrap): 20% | VMP/F (θ9), Bootstrap Median ([2]; shallow peripheral compartment, bootstrap): 29.33 L | VMP/F (θ9), Value ([2]; shallow peripheral compartment, θ9·(WGT/9.9)^1.0): 29.3 L | AUC 24h ([3]; single oral enflicoxib 1 mg/kg): 1104 ± 502 ng·h/mL | AUC last ([3]; single oral enflicoxib 1 mg/kg): 40,784 ± 10,228 ng·h/ml | C max ([3]; single oral enflicoxib 1 mg/kg): 165.8 ± 48.5 ng/mL | T last ([3]; single oral enflicoxib 1 mg/kg): 480 h | T max ([3]; single oral enflicoxib 1 mg/kg): 132.0 (96–168) h | AUC 24h ([3]; single oral enflicoxib 4 mg/kg): 2647 ± 1322 ng·h/mL | AUC last ([3]; single oral enflicoxib 4 mg/kg): 132,329 ± 33,065 ng·h/ml | C max ([3]; single oral enflicoxib 4 mg/kg): 577.0 ± 203.4 ng/mL | T last ([3]; single oral enflicoxib 4 mg/kg): 480 h | T max ([3]; single oral enflicoxib 4 mg/kg): 132.0 (96–168) h | terminal half-life read from the graphic profile ([3]; single oral enflicoxib 1 or 4 mg/kg, not adequately determinable): around 14 days | maximum plasma level ([4]; day 23, 8 mg/kg loading, 4 mg/kg on days 7, 14, 21): 1748 ± 334 ng/mL | plasma level at end of experimental period ([4]; day 56, 28 days after last dose administration): 348 ± 152 ng/mL | selectivity for COX-2 versus COX-1 [5]: more than 250 fold | Minimum Effective Concentration (MEC) [6]: 411 ng/mL

NS(=O)(=O)c1ccc(-n2nc(C(F)(F)F)cc2-c2ccc(F)cc2)cc1 [mavacoxib]
lameness and pain after induction ([7]; days 0 and 7, mavacoxib 2 mg/kg on days 0 and 14): some degree of lameness and pain | lameness or pain after induction ([7]; days 14 and 21, after second administration on day 14, mavacoxib 2 mg/kg): none or mild lameness or pain
